Laboratory results as given in ChEMBL document CHEMBL1687798, “In vitro mitochondrial toxicity of metacavir, a new nucleoside reverse transcriptase inhibitor for treatment of hepatitis B virus” (Antimicrob Agents Chemother, 2010).

Key:
Type in all cases: cell-based
HepG2 [1] = assay: Cytotoxicity against human HepG2 cells assessed as reduction in mitochondrial DNA content at 10 uM after 15 days by RT-PCR method relative to control; parameters: scale not given: the % may be the effect or the level left; settings: hepg2, 360 h
Summary of the method: (§1)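 Total DNA extracted from HepG2 cells after 15-day exposure. Cells reseeded every 5 days; compounds added from 1,000× DMSO stocks, final DMSO 0.1%. Cytochrome b and actin copies measured by TaqMan real-time PCR against plasmid standard curves, 45 cycles. mtDNA/nDNA ratio expressed as percent of DMSO control; three independent experiments.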

HepG2 [2] = assay: Cytotoxicity against human HepG2 cells assessed as inhibition of mitochondrial respiratory chain complex II activity after 15 days relative to control; settings: hepg2, 360 h
HepG2 [3] = assay: Cytotoxicity against human HepG2 cells assessed as inhibition of mitochondrial respiratory chain complex II activity at 250 uM after 15 days relative to control; settings: hepg2, 360 h
HepG2 [4] = assay: Cytotoxicity against human HepG2 cells assessed as inhibition of mitochondrial respiratory chain complex I activity at 10 uM after 15 days relative to control; settings: hepg2, 360 h
HepG2 [5] = assay: Cytotoxicity against human HepG2 cells assessed as inhibition of mitochondrial respiratory chain complex IV activity at 10 uM after 15 days relative to control; settings: hepg2, 360 h
HepG2 [6] = assay: Cytotoxicity against human HepG2 cells assessed as inhibition of mitochondrial respiratory chain complex III activity after 15 days relative to control; settings: hepg2, 360 h
HepG2 [7] = assay: Cytotoxicity against human HepG2 cells assessed as reduction in mitochondrial DNA content at 250 uM after 15 days by RT-PCR method relative to control; parameters: scale not given: the % may be the effect or the level left; settings: hepg2, 360 h; summary of the method: as §1
HepG2 [8] = assay: Cytotoxicity against human HepG2 cells assessed as inhibition of mitochondrial respiratory chain complex III activity at 10 uM after 15 days relative to control; settings: hepg2, 360 h
HepG2 [9] = assay: Cytotoxicity against human HepG2 cells assessed as increase in extracellular lactate secretion at 10 to 250 uM after 15 days relative to control; settings: hepg2, 360 h
Summary of the method: (§2)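 Extracellular lactate in HepG2 culture medium measured with a lactic acid kit after 15 days of exposure. Medium and drug renewed every 3 days. Expressed as mg lactic acid per 10⁶ cells, then as percent of 0.1% DMSO vehicle control. n = 3.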

HepG2 [10] = assay: Cytotoxicity against human HepG2 cells assessed as inhibition of mitochondrial respiratory chain complex III activity at 50 uM after 15 days relative to control; settings: hepg2, 360 h
HepG2 [11] = assay: Cytotoxicity against human HepG2 cells assessed as inhibition of mitochondrial respiratory chain complex I activity at 50 uM after 15 days relative to control; settings: hepg2, 360 h
HepG2 [12] = assay: Cytotoxicity against human HepG2 cells assessed as inhibition of mitochondrial respiratory chain complex II activity at 10 uM after 15 days relative to control; settings: hepg2, 360 h
HepG2 [13] = assay: Cytotoxicity against human HepG2 cells assessed as inhibition of mitochondrial respiratory chain complex IV activity at 250 uM after 15 days relative to control; settings: hepg2, 360 h
HepG2 [14] = assay: Cytotoxicity against human HepG2 cells assessed as inhibition of mitochondrial respiratory chain complex IV activity after 15 days relative to control; settings: hepg2, 360 h
HepG2 [15] = assay: Cytotoxicity against human HepG2 cells assessed as lipid droplet formation at 250 uM after 15 days by electron microscopy relative to control; settings: hepg2, 360 h
Summary of the method: (§3)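 HepG2 cells exposed 15 days, then fixed in 2.5% glutaraldehyde 1 h, postfixed in 1% osmium tetroxide 1 h, dehydrated through graded ethanol and propylene oxide, Epon-embedded, sectioned, and stained with uranyl acetate and lead citrate. Examined by transmission EM; >10 fields per treatment at low or high magnification; three independent experiments. DMSO 0.1% vehicle control.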

HepG2 [16] = assay: Cytotoxicity against human HepG2 cells assessed as inhibition of mitochondrial respiratory chain complex III activity at 250 uM after 15 days relative to control; settings: hepg2, 360 h
HepG2 [17] = assay: Cytotoxicity against human HepG2 cells assessed as reduction in viable cells upto 250 uM after 15 days by trypan blue dye exclusion assay relative to control; settings: hepg2, 360 h
Summary of the method: (§4)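 HepG2 cells seeded at 5 × 10⁵/ml in MEM with 10% FBS and 1 mM pyruvate. Exposed for 6, 9 and 15 days, with medium and drug renewed every 3 days. Viable cells counted by trypan blue exclusion on a hemocytometer and expressed as percent of 0.1% DMSO control; three independent experiments.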

HepG2 [18] = assay: Cytotoxicity against human HepG2 cells assessed as inhibition of mitochondrial respiratory chain complex IV activity at 50 uM after 15 days relative to control; settings: hepg2, 360 h
HepG2 [19] = assay: Cytotoxicity against human HepG2 cells assessed as reduction in mitochondrial DNA content at 50 uM after 15 days by RT-PCR method relative to control; parameters: scale not given: the % may be the effect or the level left; settings: hepg2, 360 h; summary of the method: as §1
HepG2 [20] = assay: Cytotoxicity against human HepG2 cells assessed as inhibition of mitochondrial respiratory chain complex I activity after 15 days relative to control; settings: hepg2, 360 h
HepG2 [21] = assay: Cytotoxicity against human HepG2 cells assessed as inhibition of mitochondrial respiratory chain complex II activity at 50 uM after 15 days relative to control; settings: hepg2, 360 h
HepG2 [22] = assay: Cytotoxicity against human HepG2 cells assessed as inhibition of mitochondrial respiratory chain complex I activity at 250 uM after 15 days relative to control; settings: hepg2, 360 h
HepG2 [23] = assay: Cytotoxicity against human HepG2 cells assessed as mitochondrial swelling at 250 uM after 15 days by electron microscopy relative to control; settings: hepg2, 360 h; summary of the method: as §3
HepG2 [24] = assay: Cytotoxicity against human HepG2 cells assessed as disrupted mitochondrial cristae at 10 uM after 15 days by electron microscopy relative to control; settings: hepg2, 360 h; summary of the method: as §3
HepG2 [25] = assay: Cytotoxicity against human HepG2 cells assessed as reduction in viable cells at 10 uM after 15 days by trypan blue dye exclusion assay relative to control; settings: hepg2, 360 h; summary of the method: as §4
HepG2 [26] = assay: Cytotoxicity against human HepG2 cells assessed as mitochondrial swelling at 10 uM after 15 days by electron microscopy relative to control; settings: hepg2, 360 h; summary of the method: as §3
HepG2 [27] = assay: Cytotoxicity against human HepG2 cells assessed as increase in extracellular lactate secretion at 10 uM after 15 days relative to control; settings: hepg2, 360 h; summary of the method: as §2
HepG2 [28] = assay: Cytotoxicity against human HepG2 cells assessed as slight increase in mitochondrial size at 50 uM after 15 days by electron microscopy relative to control; settings: hepg2, 360 h; summary of the method: as §3
HepG2 [29] = assay: Cytotoxicity against human HepG2 cells assessed as reduction in viable cells at 50 uM after 6 days by trypan blue dye exclusion assay relative to control; settings: hepg2, 144 h; summary of the method: as §4
HepG2 [30] = assay: Cytotoxicity against human HepG2 cells assessed as increase in extracellular lactate secretion at 50 uM after 15 days relative to control; settings: hepg2, 360 h; summary of the method: as §2
HepG2 [31] = assay: Cytotoxicity against human HepG2 cells assessed as reduction in viable cells at 50 uM after 15 days by trypan blue dye exclusion assay relative to control; settings: hepg2, 360 h; summary of the method: as §4

With `COc1nc(N)nc2c1ncn2[C@H]1CC[C@@H](CO)O1` [METACAVIR] the Activity (HepG2 [1]) was “Non-toxic”, the Activity (HepG2 [2]) was “Dose-dependent effect” and the Activity (HepG2 [3]) was “Toxic”. For the same molecule, the Activity (HepG2 [4]) was “Non-toxic”, the Activity (HepG2 [5]) was “Non-toxic” and the Activity (HepG2 [6]) was “Dose-dependent effect”. For the same molecule, the Activity (HepG2 [7]) was 60%, the Activity (HepG2 [8]) was “Non-toxic” and the Activity (HepG2 [9]) was “Non-toxic”. The Activity (HepG2 [10]) was “Toxic”, the Activity (HepG2 [11]) was “Toxic” and the Activity (HepG2 [12]) was “Non-toxic”. For the same molecule, the Activity (HepG2 [13]) was “Toxic”, the Activity (HepG2 [14]) was “Dose-dependent effect” and the Activity (HepG2 [15]) was “Toxic”. The Activity (HepG2 [16]) was “Toxic”, the Activity (HepG2 [17]) was “Non-toxic” and the Activity (HepG2 [18]) was “Toxic”. For the same molecule, the Activity (HepG2 [19]) was 80%, the Activity (HepG2 [20]) was “Dose-dependent effect” and the Activity (HepG2 [21]) was “Non-toxic”. The Activity (HepG2 [22]) was “Toxic” and the Activity (HepG2 [23]) was “Toxic”.

In the case of `Nc1ccn([C@H]2CC[C@@H](CO)O2)c(=O)n1` [ZALCITABINE], the Activity (HepG2 [1]) is reported as 3%, the Activity (HepG2 [24]) is reported as “Toxic” and the Activity (HepG2 [25]) is reported as < 30%. The Activity (HepG2 [4]) was “Toxic”, the Activity (HepG2 [26]) was “Toxic” and the Activity (HepG2 [5]) was “Toxic”. The Activity (HepG2 [27]) was 170%, the Activity (HepG2 [8]) was “Toxic” and the Activity (HepG2 [12]) was “Toxic”.

With `Cc1cn([C@H]2C[C@H](N=[N+]=[N-])[C@@H](CO)O2)c(=O)[nH]c1=O` [ZIDOVUDINE] the Activity (HepG2 [28]) was “Toxic”, the Activity (HepG2 [29]) was “Toxic” and the Activity (HepG2 [30]) was 300%. For the same molecule, the Activity (HepG2 [10]) was “Toxic”, the Activity (HepG2 [11]) was “Toxic” and the Activity (HepG2 [31]) was 60%. The Activity (HepG2 [18]) was “Toxic”, the Activity (HepG2 [19]) was “Non-toxic” and the Activity (HepG2 [21]) was “Toxic”.
